Data reported in ChEMBL document CHEMBL1828509, “Synthesis, pharmacological evaluation and docking studies of coumarin derivatives” (2011).

How the values were obtained:
Type in all cases: functional
Escherichia coli [1] = assay: Antimicrobial activity against Escherichia coli MTCC 4315 at 10 ug/ml; conditions: read-out: IZ
Bacillus subtilis [2] = assay: Antimicrobial activity against Bacillus subtilis MTCC 1789 at 10 ug/ml; conditions: read-out: IZ
Bacillus subtilis [3] = assay: Antimicrobial activity against Bacillus subtilis MTCC 1789 at 25 ug/ml; conditions: read-out: IZ
Rattus norvegicus [4] = assay: Antiinflammatory activity in Wistar albino rat assessed as inhibition of carrageenan-induced paw edema at 20 mg/kg, po administered 30 mins before carrageenan challenge measured after 2 hrs by plethysmograph
In short: (§1)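 Male Wistar albino rats (150–200 g), six per group, dosed orally with 20 mg/kg suspension; control got 0.1 ml of 1% gum acacia suspension orally. After 30 min, 0.1 ml of 1% carrageenan in normal saline injected sub-plantar into the right hind paw. Paw volume measured by plethysmograph at 0, 1, 2, 3 and 4 h; percent edema inhibition versus control at matching time.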

Escherichia coli [5] = assay: Antimicrobial activity against Escherichia coli MTCC 4315 at 25 ug/ml; conditions: read-out: IZ
Escherichia coli [6] = assay: Antimicrobial activity against Escherichia coli MTCC 4315 at 50 ug/ml; conditions: read-out: IZ
Bacillus subtilis [7] = assay: Antimicrobial activity against Bacillus subtilis MTCC 1789 at 50 ug/ml; conditions: read-out: IZ
Candida albicans [8] = assay: Antifungal activity against Candida albicans MTCC 183 at 25 ug/ml; conditions: read-out: IZ
Rattus norvegicus [9] = assay: Antiinflammatory activity in Wistar albino rat assessed as inhibition of carrageenan-induced paw edema at 20 mg/kg, po administered 30 mins before carrageenan challenge measured after 4 hrs by plethysmograph; in short: as §1
Rattus norvegicus [10] = assay: Antiinflammatory activity in Wistar albino rat assessed as inhibition of carrageenan-induced paw edema at 20 mg/kg, po administered 30 mins before carrageenan challenge measured after 3 hrs by plethysmograph; in short: as §1
Candida albicans [11] = assay: Antifungal activity against Candida albicans MTCC 183 at 50 ug/ml; conditions: read-out: IZ
Aspergillus niger [12] = assay: Antifungal activity against Aspergillus niger MTCC 282 at 50 ug/ml; conditions: read-out: IZ
Rattus norvegicus [13] = assay: Antiinflammatory activity in Wistar albino rat assessed as inhibition of carrageenan-induced paw edema at 20 mg/kg, po administered 30 mins before carrageenan challenge measured after 1 hr by plethysmograph; in short: as §1
Mus musculus = assay: Analgesic activity in mouse assessed as inhibition of acetic acid-induced writhing administered 30 mins before acetic acid challenge measured after 30 mins relative to control; parameters: concentration or dose not given beside the values
In short: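 Groups of six mice (20–30 g, both sexes, pregnant females excluded) dosed with test compound; 30 min later 0.25 ml/mouse of 0.5% acetic acid given i.p. Writhes counted over the next 30 min. Mean writhes per group ± SE; percent decrease versus untreated control mice.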

Aspergillus niger [14] = assay: Antifungal activity against Aspergillus niger MTCC 282 at 25 ug/ml; conditions: read-out: IZ
Candida albicans [15] = assay: Antifungal activity against Candida albicans MTCC 183 at 10 ug/ml; conditions: read-out: IZ
Aspergillus niger [16] = assay: Antifungal activity against Aspergillus niger MTCC 282 at 10 ug/ml; conditions: read-out: IZ

SMILES | zone of inhibition at 10 µg/mL (Escherichia coli [1]) | zone of inhibition at 10 µg/mL (Bacillus subtilis [2]) | zone of inhibition at 25 µg/mL (Bacillus subtilis [3]) | inhibition in vivo at 20 mg/kg (Rattus norvegicus [4]) | zone of inhibition at 25 µg/mL (Escherichia coli [5]) | zone of inhibition at 50 µg/mL (Escherichia coli [6]) | zone of inhibition at 50 µg/mL (Bacillus subtilis [7]) | zone of inhibition at 25 µg/mL (Candida albicans [8]) | inhibition in vivo at 20 mg/kg (Rattus norvegicus [9]) | inhibition in vivo at 20 mg/kg (Rattus norvegicus [10]) | zone of inhibition at 50 µg/mL (Candida albicans [11]) | zone of inhibition at 50 µg/mL (Aspergillus niger [12]) | inhibition in vivo at 20 mg/kg (Rattus norvegicus [13]) | Activity (Mus musculus) | zone of inhibition at 25 µg/mL (Aspergillus niger [14]) | zone of inhibition at 10 µg/mL (Candida albicans [15]) | zone of inhibition at 10 µg/mL (Aspergillus niger [16])
Cc1cccc(NCC(=O)Oc2ccc3c(C)cc(=O)oc3c2)c1 | 11 mm | 10.5 mm | 12.4 mm | 15.3% | 14 mm | 16.9 mm | 13.6 mm | 13.4 mm | 23.7% | 15.9% | 14.4 mm | 13.4 mm | 12.5% | 13% | 12.2 mm | 11.4 mm | 
Cc1ccc(NCC(=O)Oc2ccc3c(C)cc(=O)oc3c2)cc1 | 11.2 mm |  |  | 20.5% | 13 mm | 14 mm | 12.3 mm |  | 6.7% | 20.2% | 12.4 mm | 11.4 mm | 14.2% | 28% | 10.5 mm |  | 
Cc1cc(=O)oc2cc(OC(=O)CNN3C=NNC3)ccc12 |  | 12.5 mm | 14.3 mm | 42.3% | 14.1 mm | 16.2 mm | 18.1 mm | 13.4 mm | 22.2% | 27.6% | 15.4 mm |  | 42.8% | 37% | 13.6 mm | 12.4 mm | 11.2 mm
Cc1cc(=O)oc2cc(OC(=O)CNc3nc4ccccc4s3)ccc12 |  | 10.4 mm |  | 35.9% |  | 14.5 mm | 18.1 mm | 12.2 mm | 40.6% | 40.4% |  | 12.4 mm | 30.3% | 35% |  | 13.4 mm | 
Cc1cc(=O)oc2cc(OC(=O)CNc3nccs3)ccc12 |  | 10.4 mm | 14.4 mm | 37.1% | 10.2 mm | 18.4 mm | 16.9 mm |  | 32.3% | 47.8% | 12.4 mm | 16.5 mm | 39.2% | 45% | 15.4 mm | 10.1 mm | 13.4 mm
NCC[C@H](O)C(=O)N[C@@H]1C[C@H](N)[C@@H](O[C@H]2O[C@H](CN)[C@@H](O)[C@H](O)[C@H]2O)[C@H](O)[C@H]1O[C@H]1O[C@H](CO)[C@@H](O)[C@H](N)[C@H]1O [AMIKACIN] | 14 mm |  |  |  | 16.2 mm | 20 mm |  |  |  |  |  |  |  |  |  |  | 
COC1=CC(=O)C[C@@H](C)[C@]12Oc1c(Cl)c(OC)cc(OC)c1C2=O [GRISEOFULVIN] |  |  |  |  |  |  |  | 14.2 mm |  |  | 18.2 mm |  |  |  |  | 12.6 mm | 
COc1ccc2c(c1)c(CC(=O)O)c(C)n2C(=O)c1ccc(Cl)cc1 [INDOMETHACIN] |  |  |  | 67.9% |  |  |  |  | 57.6% | 68.8% |  |  | 53.5% | 56% |  |  | 
CN[C@H](CC(C)C)C(=O)N[C@H]1C(=O)N[C@@H](CC(N)=O)C(=O)N[C@H]2C(=O)N[C@H]3C(=O)N[C@H](C(=O)N[C@H](C(=O)O)c4cc(O)cc(O)c4-c4cc3ccc4O)[C@H](O)c3ccc(c(Cl)c3)Oc3cc2cc(c3O[C@@H]2O[C@H](CO)[C@@H](O)[C@H](O)[C@H]2O[C@H]2C[C@](C)(N)[C@H](O)[C@H](C)O2)Oc2ccc(cc2Cl)[C@H]1O [VANCOMYCIN] |  | 14.2 mm | 18.2 mm |  |  |  | 20.1 mm |  |  |  |  |  |  |  |  |  | 
